Data set [1] can be described thus: Toxicity in Zebrafish embryos assessed as death at 10 uM incubated for 5 days by Teratogenic test. Details: species or system Danio rerio, Embryo. Particulars: in vivo, time 5 day, read-out: Activity. Summed up: (§1)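 Tg(GFAP:GFP) zebrafish embryos from 2 female × 1 male matings, 8 embryos per control or concentration, exposed from 1 h post-fertilization and kept at 28 °C for about 5 days without medium change. At 5 dpf (120 h) mortality and developmental abnormalities (tail shape, heart, pigmentation) were scored, with morphology given a severity score.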

Data set [2] is described as follows: Toxicity in Zebrafish embryos assessed as death at 50 uM incubated for 5 days by Teratogenic test. Also noted: species or system Danio rerio, Embryo. Particulars: in vivo, 120 h, time 5 day. In a few lines:
as §1

Data set [3] relates to SH-SY5Y. Kind of data set: Cytotoxicity against human SH-SY5Y cells assessed as cell death at 0.1 to 50 uM incubated for 72 hrs by MTT assay. Type of data set: toxicity, cell-based. To be noted: dose 0.1-50 µM. In a few lines:
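SH-SY5Y cells kept in DMEM/10% FBS, 2 mM glutamine, 37 °C, 5% CO2; ~7000 cells/well, after 1 day given compound (six concentrations, 0.1–100 μM; DMSO stocks 10 mM) in 2% FBS medium for 72 h. MTT (0.5% w/v, 2 h), formazan dissolved in DMSO, absorbance read; triplicates, % of untreated control.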
In general terms: Tetrazolium dyes change colour on reduction, which living cells bring about.

Data set [4] in a line: Selectivity index, ratio of Ki for displacement of [3H]DTG from sigma 2 receptor (unknown origin) to Ki for displacement of [3H]-(+)-pentazocine from sigma 1 receptor (unknown origin). A general note: Displacement assays read how much labelled ligand stays bound in the presence of the test substance.
Data set [5] has as its system LoVo. Kind of data set: Cytotoxicity against human LoVo cells assessed as reduction in cell survival rate at <=10 uM incubated for 24 to 72 hrs by MTT assay. Type of data set: toxicity, cell-based. Particulars: time 24-72 hrs. In a few lines: (§2)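 Cancer lines grown in Ham's F-12K or DMEM with 10% FBS, used in exponential growth; seeded 2500 cells/well, exposed to 0.1–100 μM for 24, 48 and 72 h continuous. Viability by CellTiter 96 AQueous One (tetrazolium) absorbance at 490 nm; three independent experiments in quadruplicate, % survival vs untreated.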

Data set [6] concerns SH-SY5Y. Put plainly: Neuroprotective activity in human SH-SY5Y cells assessed as prevention of rotenone induced cell damage by measuring cell viability at 1 uM preincubated with PB212 for 1hrs followed by compound addition in presence of rotenone and measured after 24 hrs by MTT assay. Type of data set: functional, cell-based. In a few lines:
(§3)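 SH-SY5Y cells pre-incubated 1 h with S1R antagonist PB212 (5 μM), then treated with compound (1 or 5 μM) plus PB212 (5 μM) and either rotenone 25 μM or NMDA 250 μM for 24 h; viability by MTT; two-way ANOVA with Bonferroni post hoc test.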

Data set [7] concerns SH-SY5Y. Kind of data set: Neuroprotective activity in human SH-SY5Y cells assessed as prevention of NMDA induced cytotoxicity by measuring cell viability at 1 uM preincubated with PB212 for 1hrs followed by compound addition in presence of NMDA and measured after 24 hrs by MTT assay. Type of data set: functional, cell-based. In a few lines: as §3
A short description of data set [8]: Thermodynamic solubility of the compound in KH2PO4/NaOH buffer at pH 6.8 incubated for 24 hrs. Type of data set: physicochemical. Particulars: read-out: Therm_solubility. In a few lines: (§4)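 10 mM DMSO stock diluted 1:100 into buffer (HCl/KCl pH 1.2; KH2PO4/NaOH pH 6.8; KH2PO4/Na2HPO4 pH 7.4), 1% v/v DMSO final; shaken 24 h at 1200 rpm, filtered through 0.45 μm polycarbonate membrane, filtrate diluted 1:1 with MeOH and analysed.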

Data set [9] relates to PC-12. Put plainly: Neuroprotective activity in rat PC12 cells assessed as induction of NGF-mediated neurite outgrowth at 0.1 to 5 uM by neurite outgrowth assay. In kind it is functional, cell-based. Particulars: dose 0.1-5 µM. Summed up:
(§5)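 PC12 cells stimulated with NGF (2.5 nM) and treated with compound up to 5 μM, alone or after pre-treatment with S1R antagonist NE-100 (3 μM); read-out is percentage of cells bearing neurite sprouts; mean ± SEM of three independent experiments.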

Data set [10] in a line: Dissociation constant, pKa of the compound. Type of data set: physicochemical.
Data set [11] is described as follows: Thermodynamic solubility of the compound in KH2PO4/Na2HPO4 buffer at pH 7.4 incubated for 24 hrs. Particulars: read-out: Therm_solubility. In kind it is physicochemical. Summed up: as §4
In data set [12] the target is Sigma non-opioid intracellular receptor 1 (Homo sapiens, UniProt Q99720). Kind of data set: Displacement of [3H]-(+)-pentazocine from sigma 1 receptor (unknown origin) at 25 nM by scintillation counting analysis. Particulars: filed as agonist. Summed up:
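Single-concentration screen at 25 nM test compound against [3H](+)pentazocine (15 nM) at S1R; scintillation counting; result given as % inhibition of control specific binding, i.e. 100 minus measured/control specific binding ×100.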

Data set [13] relates to SH-SY5Y. Put plainly: Neuroprotective activity in human SH-SY5Y cells assessed as prevention of oligomycin induced cell damage by measuring cell viability at 0.1 to 5 uM incubated for 24 hrs in presence of oligomycin by MTT assay. In kind it is functional, cell-based. To be noted: dose 0.1-5 µM. Summed up: (§6)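 SH-SY5Y cells (~7000/well) co-incubated 24 h at 37 °C in 2% FBS medium with toxic stimulus (NMDA 250 μM or oligomycin 2.5 μM) plus compound at 0.1–5 μM. Viability by MTT, expressed as % of control.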

For data set [14], the system named is SH-SY5Y. Kind of data set: Neuroprotective activity in human SH-SY5Y cells assessed as prevention of rotenone induced cell damage by measuring cell viability at 1 uM incubated for 24 hrs in presence of rotenone by MTT assay. In kind it is functional. Summed up:
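SH-SY5Y cells co-exposed 24 h at 37 °C to rotenone 25 μM and compound at 1.0 or 5.0 μM in 2% FBS medium; viability by MTT, mean ± SD of three independent experiments.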

A short description of data set [15]: Toxicity in Zebrafish embryos assessed as variation in embryo morphology score at 1 uM incubated for 5 days by Teratogenic test. Details: species or system Danio rerio. Particulars: in vivo, 120 h, time 5 day. Summed up: (§7)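 Tg(GFAP:GFP) zebrafish embryos, 8 per group, exposed from 1 h post-fertilization to increasing compound concentrations at 28 °C for about 5 days without medium change; mortality, developmental defects and morphology score assessed at 5 dpf.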

Data set [16] relates to PANC-1. Kind of data set: Cytotoxicity against human PANC-1 cells assessed as reduction in cell survival rate at <=10 uM incubated for 24 to 72 hrs by MTT assay. Type of data set: toxicity, cell-based. To be noted: panc-1, 10 µM, time 24-72 hrs. Summed up:
as §2

Data set [17] in a line: Lipophilicity, logP of the compound. Type of data set: physicochemical. To be noted: octanol/water.
Data set [18] concerns SH-SY5Y. Kind of data set: Neuroprotective activity in human SH-SY5Y cells assessed as prevention of NMDA induced cytotoxicity by measuring cell viability at 0.1 to 5 uM incubated for 24 hrs in presence of NMDA by MTT assay. Type of data set: functional, cell-based. Particulars: dose 0.1-5 µM. In a few lines:
as §6

Data set [19] can be described thus: Toxicity in Zebrafish embryos assessed as morphological abnormality by observing enlarged volume of heart at 10 uM incubated for 5 days by Teratogenic test. Type of data set: tissue-based, Danio rerio. Particulars: in vivo, 120 h, time 5 day. In a few lines: as §7
A short description of data set [20]: Toxicity in Zebrafish embryos assessed as morphological abnormality by observing short and up-curved tail at 10 uM incubated for 5 days by Teratogenic test. Details: species or system Danio rerio. To be noted: in vivo, 120 h, time 5 day. Summed up:
as §7

Data set [21] can be described thus: Toxicity in Zebrafish embryos assessed as variation in embryo morphology score at 10 uM incubated for 5 days by Teratogenic test. To be noted: in vivo, 120 h, time 5 day. Also noted: species or system Danio rerio. In a few lines:
as §7

The subject of data set [22] is PC-12. Put plainly: Neuroprotective activity in rat PC12 cells assessed as induction of NGF-mediated neurite outgrowth at 0.1 to 5 uM in presence of NE-100 by neurite outgrowth assay. Particulars: dose 0.1-5 µM. In kind it is functional, cell-based. Summed up:
as §5

Data set [23] is described as follows: Toxicity in Zebrafish embryos assessed as increase in embryo vitality structure damage at 10 to 50 uM incubated for 5 days by Teratogenic test. Particulars: in vivo, 120 h, dose 10-50 µM, time 5 day. Details: species or system Danio rerio. In a few lines:
as §1

Converted amounts (≈) assume the structure as drawn. The source made the active and inactive calls. No cut-off for these calls is given here.

Sequence of Sigma non-opioid intracellular receptor 1 (Q99720 whole entry): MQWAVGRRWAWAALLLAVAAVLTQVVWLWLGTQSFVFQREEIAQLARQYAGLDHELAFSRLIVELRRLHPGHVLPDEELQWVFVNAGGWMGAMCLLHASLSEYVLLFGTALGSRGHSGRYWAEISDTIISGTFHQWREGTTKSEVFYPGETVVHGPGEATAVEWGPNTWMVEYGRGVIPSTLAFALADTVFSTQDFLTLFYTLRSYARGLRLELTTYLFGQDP

A word on the pKa: it is the negative logarithm of the acid dissociation constant. Lower therefore signals a stronger acid or weaker base. The logP is a log measure of how a compound divides between an organic and an aqueous phase. Take `c1ccc(CC2CCN(CCOc3ccccc3)CC2)cc1`: in [1], the mortality at 120 h, 10 µM is 50%. The Activity result in [2] is “Toxic”; in data set [3], “Non-Toxic”; in [5], “Non-Toxic”; in [9], “Dose-Dependent Effect”; in data set [12], > 95%; in data set [14], 65%. Moreover, the Activity result is given as “Non-Toxic” in data set [15]; “Non-Toxic” in data set [16]; 100% in data set [19]; 75% in data set [20]; “Toxic” in data set [21]; “Toxic” in [23]. Moreover, the Ratio Ki in data set [4] was 77. For the same compound, the outcome in data set [6], in data set [7], in data set [13] and in data set [22] was inactive. The solubility thermodynamic at 24 h in data set [8] and in data set [11] was 7800 µg/mL (≈ 26.4 mM) in each case. For the same compound, in data set [10], the pKa stood at 8.56. For the same compound, the logP in data set [17] worked out at 4. Further, the outcome in [18] was Active.

With `c1ccc(CC2CCN(CCCOc3ccccc3)CC2)cc1`, the mortality at 120 h, 10 µM in [1] came to 100%. The Activity result is “Toxic” in data set [2]; “Non-Toxic” in data set [3]; “Non-Toxic” in data set [5]; “Dose-Dependent Effect” in data set [9]; > 95% in data set [12]; 68% in data set [14]. The Activity result in data set [15] was “Non-Toxic”; in data set [16], “Non-Toxic”; in data set [19] it was “Toxic”; in data set [20] it was “Toxic”; in [21], “Non-Toxic”; in [23], “Toxic”. Besides, the Ratio Ki in data set [4] is 80. For the same compound, the outcome in [6], in [7], in data set [13] and in [22] was inactive. The solubility thermodynamic at 24 h in [8] and in data set [11] was 2800 µg/mL (≈ 9.05 mM) in each case. The same compound gave a pKa in data set [10] of 9.26. In data set [17], this compound registered a log partition coefficient (logP) of 4.38. Besides, in data set [18], the result was Active.

These data come from ChEMBL document CHEMBL5331102, “Novel S1R agonists counteracting NMDA excitotoxicity and oxidative stress: A step forward in the discovery of neuroprotective agents” (Eur J Med Chem, 2023).
